Activity calls are given as the source filed them. The calls are words filed in the database; no cut-off is given here.
What was measured:
A549 = experiment: Antiproliferative activity against human A549 cells assessed as reduction in cell growth incubated for 72 hrs by MTT assay; type: functional, cell-based; details: A549, 72 h
How it was run: (§1)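 Log-phase cells seeded at 5 × 10³/well and grown 24 h, then exposed to graded compound concentrations for 72 h. MTT (5 mg/mL) added for 4 h; formazan dissolved in DMSO and absorbance read at 490 nm. IC50 calculated from growth inhibition; means ± SD of triplicate experiments.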

HeLa = experiment: Antiproliferative activity against human HeLa cells assessed as reduction in cell growth incubated for 72 hrs by MTT assay; type: functional, cell-based; how it was run: as §1
HepG2 = experiment: Antiproliferative activity against human HepG2 cells assessed as reduction in cell growth incubated for 72 hrs by MTT assay; type: functional, cell-based; details: HepG2, 72 h; how it was run: as §1
MCF7 [1] = experiment: Antiproliferative activity against human MCF7 cells assessed as reduction in cell growth incubated for 72 hrs by MTT assay; type: functional, cell-based; details: MCF7, 72 h; how it was run: as §1
HCT-116 = experiment: Antiproliferative activity against human HCT-116 cells assessed as reduction in cell growth incubated for 72 hrs by MTT assay; type: functional, cell-based; details: HCT-116, 72 h; how it was run: as §1
WI-38 = experiment: Cytotoxicity against human WI-38 cells assessed as reduction in cell growth incubated for 72 hrs by MTT assay; type: cell-based; details: WI-38, 72 h; how it was run: as §1
HUVEC [2] = experiment: Antimigratory activity against human HUVEC assessed as cell migration rate at 0.1 uM incubated for 12 hrs by wound healing assay (reference value: 68.5 %); type: functional
MCF7 [3] = experiment: Induction of cell cycle arrest in human MCF7 cells assessed as reduction in CyclinB1 expression incubated for 24 hrs by Western blot analysis; type: functional, cell-based; details: dose 10-100 nM
How it was run: (§2)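 MCF-7 cells treated 24 h with 0, 10, 50 or 100 nM compound and lysed in RIPA buffer. Equal protein loads separated by 8–12% SDS-PAGE, transferred to nitrocellulose and blocked with 5% milk. Probed overnight at 4 °C with primary antibodies to Cdc25c, Cdc2 and Cyclin B1, then HRP secondary, with ECL detection. Densitometry averaged from two independent experiments.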

HUVEC [4] = experiment: Antivascular activity against HUVEC assessed as reduction in tube formation incubated for 6 hrs by matrigel based inverted fluorescence microscopic analysis; type: functional, cell-based; details: Homo sapiens, dose 0.1-1 µM
How it was run: (§3)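 Matrigel polymerized 30 min at 37 °C. HUVECs in ECM medium with 20% FBS seeded at 5 × 10⁴/well with compound at 0, 0.1, 0.5 or 1 μM. After 6 h, tubule formation was photographed under an inverted microscope (×100).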

HUVEC [5] = experiment: Antivascular activity against HUVEC assessed as reduction in tube formation at 0.1 microM incubated for 6 hrs by matrigel based inverted fluorescence microscopic analysis; type: functional, cell-based; details: Homo sapiens; how it was run: as §3
MCF7 [6] = experiment: Induction of cell cycle arrest in human MCF7 cells assessed as accumulation in S phase at 10 nM incubated for 24 hrs by PI staining based flow cytometry analysis (reference value: 19.50 %); type: functional
MCF7 [7] = experiment: Induction of cell cycle arrest in human MCF7 cells assessed as accumulation in G1 phase at 5 nM incubated for 24 hrs by PI staining based flow cytometry analysis (reference value: 63.70 %); type: functional
HUVEC [8] = experiment: Antimigratory activity against human HUVEC assessed as cell migration rate at 0.5 uM incubated for 24 hrs by wound healing assay (reference value: 100 %); type: functional
MCF7 [9] = experiment: Induction of cell cycle arrest in human MCF7 cells assessed as accumulation in G2/M phase at 10 nM incubated for 24 hrs by PI staining based flow cytometry analysis (reference value: 16.81 %); type: functional
Sus scrofa = organism: Sus scrofa; experiment: (§4) Inhibition of pig brain tubulin polymerization by spectrophotometric method; type: tissue-based
How it was run: (§5)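 Pig brain tubulin, purified by three assembly/disassembly cycles and phosphocellulose chromatography, mixed with compound at various concentrations. Buffer: PEM (100 mM PIPES, 1 mM MgCl₂, 1 mM EGTA) with 1 mM GTP and 5% glycerol. Polymerization followed at 37 °C by light scattering at 340 nm; plateau absorbance used for calculation.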

[10] = as §4; type: tissue-based, Sus scrofa; how it was run: as §5
MCF7 [11] = experiment: Induction of cell cycle arrest in human MCF7 cells assessed as reduction in Cdc25c expression incubated for 24 hrs by Western blot analysis; type: functional, cell-based; details: dose 10-100 nM; how it was run: as §2
HUVEC [12] = experiment: Antivascular activity against HUVEC assessed as reduction in tube formation at 1 microM incubated for 6 hrs by matrigel based inverted fluorescence microscopic analysis; type: functional; details: Homo sapiens; how it was run: as §3
MCF7 [13] = experiment: Disruption of microtubule organization in human MCF7 cells assessed as microtubules shrinkage around the nucleus at 10 nM incubated for 6 hrs by immunofluorescence based laser scanning confocal microscopic analysis; type: functional, cell-based
How it was run: (§6)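 MCF-7 cells (3 × 10⁴) grown 24 h in confocal dishes, then treated 6 h with compound. Fixed in prewarmed 4% paraformaldehyde, permeabilized with 0.5% Triton X-100, blocked with 10% goat serum. Stained with mouse anti-tubulin (4 °C overnight), Alexa Fluor 488 secondary, and DAPI. Imaged by laser scanning confocal microscopy.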

HUVEC [14] = experiment: Antimigratory activity against human HUVEC assessed as cell migration rate at 1 uM incubated for 12 hrs by wound healing assay (reference value: 68.5 %); type: functional
HUVEC [15] = experiment: Antiinvasive activity against human HUVEC incubated for 24 hrs by crystal violet staining based inverted fluorescence microscopic transwell assay; type: functional, cell-based; details: dose 0.05-1 µM
How it was run: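 Transwell inserts pre-coated with Matrigel (5 h, 37 °C). Cells in serum-free medium with 0, 0.05, 0.1, 0.5 or 1 μM compound were added to the upper well at 5 × 10⁵ cells/mL; the lower chamber held ECM with 10% FBS. After 24 h at 37 °C, invaded cells were methanol-fixed, stained with 0.1% crystal violet and counted in three random fields. Mean ± SD, three independent experiments.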

HUVEC [16] = experiment: Antivascular activity against HUVEC assessed as disruption of vascular structure incubated for 6 hrs by matrigel based inverted fluorescence microscopic analysis; type: functional, cell-based; details: Homo sapiens, dose 0.1-1 µM
How it was run: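 Capillary-like networks were formed by HUVECs on Matrigel over 6 h, then exposed to vehicle or compound (0.1, 0.5, 1 μM) in serum-free DMEM for 6 h and photographed. Remaining tubes were counted; disruption = [1 − (tubes treated/tubes vehicle)] × 100%.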

HUVEC [17] = experiment: Downregulation of MMP-9 protein expression in HUVEC at 0.05 to 1 uM incubated for 24 hrs by Western blot analysis; type: functional; details: Homo sapiens, dose 0.05-1 µM
How it was run: (§7)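 HUVECs exposed to various compound concentrations for 24 h. MMP-9 and TIMP-1 measured by western blot: RIPA lysates, equal protein loads on 8–12% SDS-PAGE, nitrocellulose transfer, primary antibodies overnight at 4 °C, HRP secondary, ECL detection.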

MCF7 [18] = experiment: Reduction in VEGF-A expression in human MCF7 cells at 50 to 100 nM incubated for 24 hrs by Western blot analysis; type: functional, cell-based; details: dose 50-100 nM
How it was run: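 MCF-7 cells treated with compound at various concentrations for 24 h. VEGF-A protein assessed by western blot (RIPA lysis, SDS-PAGE, nitrocellulose transfer, ECL detection) with quantitative densitometry. Mean ± SD, three independent experiments.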

MCF7 [19] = experiment: Induction of apoptosis in human MCF7 cells; type: functional, cell-based
HUVEC [20] = experiment: Antimigratory activity against human HUVEC assessed as cell migration rate at 1 uM incubated for 24 hrs by wound healing assay (reference value: 100 %); type: functional
MCF7 [21] = experiment: Disruption of microtubule organization in human MCF7 cells assessed as breakage and abnormal spindle formation incubated for 6 hrs by immunofluorescence based laser scanning confocal microscopic analysis; type: functional, cell-based; details: dose 10-100 nM; how it was run: as §6
HUVEC [22] = experiment: Antimigratory activity against human HUVEC assessed as cell migration rate at 0.5 uM incubated for 12 hrs by wound healing assay (reference value: 68.5 %); type: functional
MCF7 [23] = experiment: Induction of cell cycle arrest in human MCF7 cells assessed as reduction in Cdc2 expression incubated for 24 hrs by Western blot analysis; type: functional, cell-based; details: dose 10-100 nM; how it was run: as §2
MCF7 [24] = experiment: Induction of cell cycle arrest in human MCF7 cells assessed as accumulation in S phase at 5 nM incubated for 24 hrs by PI staining based flow cytometry analysis (reference value: 19.50 %); type: functional
HUVEC [25] = experiment: Antimigratory activity against human HUVEC assessed as cell migration rate at 0.1 uM incubated for 24 hrs by wound healing assay (reference value: 100 %); type: functional
MCF7 [26] = experiment: Induction of cell cycle arrest in human MCF7 cells assessed as accumulation in G1 phase at 10 nM incubated for 24 hrs by PI staining based flow cytometry analysis (reference value: 63.70 %); type: functional
MCF7 [27] = experiment: Disruption of microtubule organization in human MCF7 cells assessed as microtubules spindle shrinkage around the centre of the cell at 100 nM incubated for 6 hrs by immunofluorescence based laser scanning confocal microscopic analysis; type: functional; how it was run: as §6
HUVEC [28] = experiment: Upregulation of TIMP-1 protein expression in HUVEC at 0.05 to 1 uM incubated for 24 hrs by Western blot analysis; type: functional; details: Homo sapiens, dose 0.05-1 µM; how it was run: as §7
HUVEC [29] = experiment: Cytotoxicity against HUVEC cells assessed as reduction in cell growth incubated for 72 hrs by MTT assay; type: cell-based; details: Homo sapiens; how it was run: as §1
MCF7 [30] = experiment: Induction of cell cycle arrest in human MCF7 cells assessed as accumulation in G2/M phase at 5 nM incubated for 24 hrs by PI staining based flow cytometry analysis (reference value: 16.81 %); type: functional

CCN(c1cc(OC)c(OC)c(OC)c1)c1n[nH]c2nc(OC)ccc12
IC50 (A549): 31.2 µM
IC50 (HeLa): 0.7 µM
IC50 (HepG2): 9.64 µM
IC50 (MCF7 [1]): 0.81 µM
IC50 (HCT-116): 16.7 µM
IC50 (WI-38): 8.03 µM

COc1ccc2c(Nc3cc(OC)c(OC)c(OC)c3)nn(-c3ccccc3)c2n1
IC50 (A549): > 50 µM
IC50 (HeLa): 22.5 µM
IC50 (HepG2): 38.8 µM
IC50 (MCF7 [1]): > 50 µM
IC50 (HCT-116): > 50 µM
IC50 (WI-38): 12.6 µM

COc1ccc2c(N(C)c3cc(OC)c(OC)c(OC)c3)n[nH]c2n1
Activity (HUVEC [2]): 12.4%
IC50 (A549): 6 µM
Activity (MCF7 [3]): Dose-dependent effect
Activity (HUVEC [4]): Dose-dependent effect
Activity (HUVEC [5]): Active
Activity (MCF7 [6]): 10.11%
Activity (MCF7 [7]): 26.47%
Activity (HUVEC [8]): 26.6%
Activity (MCF7 [9]): 80.73%
IC50 (HeLa): 0.21 µM
inhibition (Sus scrofa): Dose-dependent effect
IC50 [10]: 14 µM
IC50 (HepG2): 4.79 µM
Activity (MCF7 [11]): Dose-dependent effect
inhibition at 1 µM (HUVEC [12]): 100%
Activity (MCF7 [13]): Active
Activity (HUVEC [14]): 10.9%
Activity (HUVEC [15]): Dose-dependent effect
Activity (HUVEC [16]): Dose-dependent effect
inhibition (HUVEC [17]): Active
IC50 (MCF7 [1]): 0.067 µM
inhibition (MCF7 [18]): Active
Activity (MCF7 [19]): inactive
Activity (HUVEC [20]): 22.4%
Activity (MCF7 [21]): Dose-dependent effect
Activity (HUVEC [22]): 11.3%
Activity (MCF7 [23]): Dose-dependent effect
Activity (MCF7 [24]): 10.02%
Activity (HUVEC [25]): 26.4%
IC50 (HCT-116): 0.26 µM
IC50 (WI-38): 23.4 µM
Activity (MCF7 [26]): 9.16%
Activity (MCF7 [27]): Active
Activity (HUVEC [28]): Active
IC50 (HUVEC [29]): 23.5 µM
Activity (MCF7 [30]): 63.5%

COc1ccc2c(N(CC3CC3)c3cc(OC)c(OC)c(OC)c3)n[nH]c2n1
IC50 (A549): 20.6 µM
IC50 (HeLa): 0.18 µM
IC50 (HepG2): 5.46 µM
IC50 (MCF7 [1]): 2.35 µM
IC50 (HCT-116): 2.18 µM
IC50 (WI-38): 1.29 µM

— ChEMBL document CHEMBL4680339, “Synthesis and bioevaluation of N-(3,4,5-trimethoxyphenyl)-1H-pyrazolo[3,4-b]pyridin-3-amines as tubulin polymerization inhibitors with anti-angiogenic effects” (Bioorg Med Chem, 2021)
